Among the data in the array DNA melting data of Ke et al. (doi:10.1101/2024.01.08.574731) are Tm and folding enthalpy values, retold here.

A short description of data set [1]: melting temperature; fluorescence melt of hairpins on a sequencing array, two-state fit, raised by 9.35 °C to match UV melts. The note with it: sodium 0.088 M. In a few lines:
(§1)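 Melting temperature and folding enthalpy were derived from bootstrapped two-state fits. The fitted temperatures were raised by 9.35 °C to agree with UV melts, and four replicates were combined by inverse variance. The underlying data were Cy3 fluorescence images of library hairpins, with annealed Cy3 and quencher oligos, on a sequenced MiSeq flow cell in 50 mM Na-HEPES pH 8.0, 25 mM NaCl, taken in 2.5 °C steps up to 60 °C, normalised to pre-quench Cy3 and to control constructs.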

Data set [2] in a line: folding enthalpy; higher = less favourable; fluorescence melt of hairpins on a sequencing array, two-state fit. The note with it: sodium 0.088 M. In a few lines: as §1

As for GCGGACGAAAGTCACGC ((((((....))).))), the Tm in data set [1] was found to be 64.8 °C. Moreover, the folding enthalpy in data set [2] was -20.9 kcal/mol.

Take GCGGACGAAAGTCCACGC ((((((....)))..))): the Tm in data set [1] turned out to be 58.9 °C. For the same sequence, the folding enthalpy in data set [2] is -15.2 kcal/mol.

With GCGGACGACCGC ((((....)))), the Tm in data set [1] came out at 53.8 °C. Besides, the folding enthalpy in data set [2] is -24.6 kcal/mol.

Take GCGGACGGCCGC ((((....)))): the Tm in data set [1] was found to be 59.4 °C. Besides, the folding enthalpy in data set [2] is -37.6 kcal/mol.

GCGGACTCCGC ((((...)))): the Tm in data set [1] turned out to be 52 °C. In data set [2], the folding enthalpy was -20.5 kcal/mol.

With GCGGAGATCCGC ((((....)))), the Tm in data set [1] was 54.2 °C. The folding enthalpy in data set [2] is -26.2 kcal/mol.

For GCGGAGCACCGC ((((....)))), the Tm in data set [1] was found to be 61.6 °C. Also, the folding enthalpy in data set [2] was -11.2 kcal/mol.

Regarding GCGGAGCCGAAAGGCCGC (((..(((....)))))), the Tm in data set [1] stood at 61.1 °C. Further, the folding enthalpy in data set [2] is -18.8 kcal/mol.

Regarding GCGGAGCGAAAGCACAGC ((.(.((....)).).)), the Tm in data set [1] is 58 °C. In addition, the folding enthalpy in data set [2] was -17.4 kcal/mol.

GCGGAGCGAAAGCCCCGC ((((.((....)).)))): in data set [1], the Tm was 68.7 °C. In addition, the folding enthalpy in data set [2] was -35.3 kcal/mol.

Take GCGGAGCGAAAGCCGCGC (((..((....))..))): the Tm in data set [1] was 66.1 °C. Moreover, the folding enthalpy in data set [2] is -21.1 kcal/mol.

Regarding GCGGAGCGAAAGCCTCGC (((..((....))..))), the Tm in data set [1] was found to be 50.5 °C. Besides, the folding enthalpy in data set [2] was -13.8 kcal/mol.

GCGGAGCGAAAGCGCTGC ((.(.((....)).).)): the Tm in data set [1] came to 57.1 °C. In addition, in data set [2], the folding enthalpy was -15.2 kcal/mol.

Regarding GCGGAGCGAAAGCGTCGC (((..((....))..))), in data set [1], the Tm came to 67 °C. Moreover, the folding enthalpy in data set [2] is -26.6 kcal/mol.

On to GCGGAGCGAAAGCTCGC (((.(((....)))))), for which the Tm in data set [1] was determined as 67.4 °C. Besides, in data set [2], the folding enthalpy is -17.6 kcal/mol.

GCGGAGCGAAAGCTGAGC ((..(((....)))..)): in data set [1], the Tm was 56.5 °C. In data set [2], the folding enthalpy was -14.6 kcal/mol.

As to GCGGAGCGAAAGCTGGGC ((..(((....)))..)), the Tm in data set [1] was found to be 43.2 °C. For the same sequence, the folding enthalpy in data set [2] was -7.98 kcal/mol.

For the sequence GCGGAGGCGAAAGCCCGC (((..(((....)))))), in data set [1], the Tm was 66.6 °C. Moreover, in data set [2], the folding enthalpy is -21.7 kcal/mol.

Consider GCGGAGGGAAACCCCCGC ((((.((....)).)))), for which, in data set [1], the Tm turned out to be 57.6 °C. In addition, in data set [2], the folding enthalpy was -38.9 kcal/mol.

GCGGAGGGCCGC ((((....)))): the Tm in data set [1] is 53.9 °C. The folding enthalpy in data set [2] was -15.4 kcal/mol.

Regarding GCGGAGGTCCGC ((((....)))), the Tm in data set [1] was determined as 56.4 °C. Besides, the folding enthalpy in data set [2] was -24.4 kcal/mol.

Turning to GCGGAGTCCCGC ((((....)))), in data set [1], the Tm came out at 55.7 °C. The folding enthalpy in data set [2] is -21.1 kcal/mol.

Regarding GCGGAGTTCCGC ((((....)))), the Tm in data set [1] was 59.6 °C. In data set [2], the folding enthalpy is -23.4 kcal/mol.

On to GCGGATAACCGC ((((....)))), for which the Tm in data set [1] was determined as 53 °C. Also, the folding enthalpy in data set [2] is -19.6 kcal/mol.

As for GCGGATAGCCGC ((((....)))), the Tm in data set [1] turned out to be 54.9 °C. In addition, the folding enthalpy in data set [2] was -26.6 kcal/mol.

GCGGATCCCCGC ((((....)))): in data set [1], the Tm was 56.4 °C. The folding enthalpy in data set [2] was -23.3 kcal/mol.

Consider GCGGATCCCGC ((((...)))), for which the Tm in data set [1] came to 53.6 °C. For the same sequence, in data set [2], the folding enthalpy was -23.4 kcal/mol.

In the case of GCGGATCGAAAGATCGC (((.(((....)))))), in data set [1], the Tm turned out to be 58.1 °C. The folding enthalpy in data set [2] is -25.6 kcal/mol.

Consider GCGGATCTCCGC ((((....)))), for which the Tm in data set [1] was determined as 59.6 °C. Also, the folding enthalpy in data set [2] was -25.3 kcal/mol.

Turning to GCGGATGGAAACGTTCGC (((.(.(....).).))), in data set [1], the Tm was found to be 44.1 °C. In data set [2], the folding enthalpy is -28.2 kcal/mol.

For GCGGATGGCCGC ((((....)))), the Tm in data set [1] was 54.6 °C. The folding enthalpy in data set [2] is -21 kcal/mol.

For the sequence GCGGATGTCCGC ((((....)))), the Tm in data set [1] was 57.5 °C. Moreover, the folding enthalpy in data set [2] is -22.7 kcal/mol.
